This passage reports IC50 results from paper PMC10436028 (RSC Advances, 2023).

One may read the IC50 as the point on the concentration scale where inhibition reaches its midpoint.

Holding throughout (type): cell-based
For one experiment, the system named is A-375 cell line. Description: MTT assay, melanoma A-375 cell line. To be noted: Homo sapiens, A-375, 48 h, read-out: IC50 against A-375. In a few lines: (§1)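 Test compound dissolved in PBS with 0.5% DMSO and diluted in the same solvent. Cells were grown in DMEM with 10% FBS and 1% penicillin-streptomycin at 37 °C, 5% CO2. They were trypsinised, seeded and held 48 h, then given fresh medium. Exposure was 15.62–500 μM for 48 h. MTT (0.5 mg.mL−1) ran 4 h, formazan was dissolved in DMSO, and A570 read. Six vehicle wells per plate served as control. Viability was computed, in triplicate, as mean ± SD.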
Background: Tetrazolium dyes change colour on reduction, which living cells bring about.

In another experiment the test system is MCF-7 cell line. As to the kind of experiment: MTT assay, breast cancer MCF-7 cell line. Conditions: Homo sapiens, MCF7, 48 h, read-out: IC50 against MCF-7. Put shortly: as §1
A further experiment concerns HEK-293 cell line. As to the kind of experiment: MTT toxicity assay, normal cell line HEK-293. Conditions: Homo sapiens, HEK293, 48 h, read-out: IC50 against HEK-293. In a few lines: as §1

Regarding `Cn1c(=O)c2c(nc(N3CCN(Cc4cn(CC(=O)OCc5ccccc5)nn4)CC3)n2C)n(C)c1=O` [Compound 12b, Benzyl 2-(4-((4-(1,3,7-trimethyl-2,6-dioxo-2,3,6,7-tetrahydro-1H-purin-8-yl)piperazin-1-yl)methyl)-1H-1,2,3-triazol-1-yl)acetate], the IC50 in the experiment on A-375 cell line, in the experiment with MCF-7 cell line and with HEK-293 cell line was over 500 µM in each case.
As for `Cn1c(=O)c2c(nc(N3CCN(Cc4cn(CCCCCN5C(=O)c6ccccc6S5(=O)=O)nn4)CC3)n2C)n(C)c1=O` [Compound 12o, 8-(4-((1-(5-(1,1-Dioxido-3-oxobenzo[d]isothiazol-2(3H)-yl)pentyl)-1H-1,2,3-triazol-4-yl)methyl)piperazin-1-yl)-1,3,7-trimethyl-3,7-dihydro-1H-purine-2,6-dione], the IC50 with A-375 cell line, in the experiment with MCF-7 cell line and in the experiment on HEK-293 cell line was over 500 µM each time.
As to `Cn1c(=O)c2c(nc(N3CCN(Cc4cn(CCCc5ccccc5)nn4)CC3)n2C)n(C)c1=O` [Compound 12d, 1,3,7-Trimethyl-8-(4-((1-(3-phenylpropyl)-1H-1,2,3-triazol-4-yl)methyl)piperazin-1-yl)-3,7-dihydro-1H-purine-2,6-dione], the IC50 in the experiment with A-375 cell line, with MCF-7 cell line and with HEK-293 cell line was over 500 µM in each case.
`Cn1c(=O)c2c(nc(N3CCN(Cc4cn(C(c5ccccc5)c5ccccc5)nn4)CC3)n2C)n(C)c1=O` [Compound 12c, 8-(4-((1-Benzhydryl-1H-1,2,3-triazol-4-yl)methyl)piperazin-1-yl)-1,3,7-trimethyl-3,7-dihydro-1H-purine-2,6-dione]: the IC50 in the experiment with A-375 cell line, in the experiment with MCF-7 cell line and in the experiment on HEK-293 cell line was over 500 µM throughout.
For `Cc1ccc(Cn2cc(CN3CCN(c4nc5c(c(=O)n(C)c(=O)n5C)n4C)CC3)nn2)cc1` [Compound 12f, 1,3,7-Trimethyl-8-(4-((1-(4-methylbenzyl)-1H-1,2,3-triazol-4-yl)methyl)piperazin-1-yl)-3,7-dihydro-1H-purine-2,6-dione], the IC50 in the experiment with A-375 cell line, in the experiment on MCF-7 cell line and with HEK-293 cell line was over 500 µM throughout.
`CCCCCCCCn1cc(CN2CCN(c3nc4c(c(=O)n(C)c(=O)n4C)n3C)CC2)nn1` [Compound 12j, 1,3,7-Trimethyl-8-(4-((1-octyl-1H-1,2,3-triazol-4-yl)methyl)piperazin-1-yl)-3,7-dihydro-1H-purine-2,6-dione]: the IC50 turned out to be 323 ± 2.6 µM in the experiment on A-375 cell line, 245 ± 2.3 µM in the experiment with MCF-7 cell line and 418 ± 2.4 µM in the experiment on HEK-293 cell line.
For `Cn1c(=O)c2c(nc(N3CCN(Cc4cn(CCCN5C(=O)c6ccccc6S5(=O)=O)nn4)CC3)n2C)n(C)c1=O` [Compound 12n, 8-(4-((1-(3-(1,1-Dioxido-3-oxobenzo[d]isothiazol-2(3H)-yl)propyl)-1H-1,2,3-triazol-4-yl)methyl)piperazin-1-yl)-1,3,7-trimethyl-3,7-dihydro-1H-purine-2,6-dione], in that order: over 500 µM, over 500 µM and over 500 µM.
As to `CCCCCCn1cc(CN2CCN(c3nc4c(c(=O)n(C)c(=O)n4C)n3C)CC2)nn1` [Compound 12i, 8-(4-((1-Hexyl-1H-1,2,3-triazol-4-yl)methyl)piperazin-1-yl)-1,3,7-trimethyl-3,7-dihydro-1H-purine-2,6-dione], the figures for the IC50 in the experiment with A-375 cell line, with MCF-7 cell line and in the experiment on HEK-293 cell line were 371 ± 2.5 µM, 260 ± 2.2 µM and 371 ± 2.3 µM, respectively.
For `CCOC(=O)CCCn1cc(CN2CCN(c3nc4c(c(=O)n(C)c(=O)n4C)n3C)CC2)nn1` [Compound 12g, Ethyl 4-(4-((4-(1,3,7-trimethyl-2,6-dioxo-2,3,6,7-tetrahydro-1H-purin-8-yl)piperazin-1-yl)methyl)-1H-1,2,3-triazol-1-yl)butanoate], in that order: over 500 µM, over 500 µM and over 500 µM.
For `Cn1c(=O)c2c(nc(N3CCN(Cc4cn(CCc5ccccc5)nn4)CC3)n2C)n(C)c1=O` [Compound 12e, 1,3,7-Trimethyl-8-(4-((1-phenethyl-1H-1,2,3-triazol-4-yl)methyl)piperazin-1-yl)-3,7-dihydro-1H-purine-2,6-dione], in that order: over 500 µM, over 500 µM and over 500 µM.
On the same counts, the results for `Cn1c(=O)c2c(nc(N3CCN(Cc4cn(Cc5ccccc5)nn4)CC3)n2C)n(C)c1=O` [Compound 12a, 8-(4-((1-Benzyl-1H-1,2,3-triazol-4-yl)methyl)piperazin-1-yl)-1,3,7-trimethyl-3,7-dihydro-1H-purine-2,6-dione] are over 500 µM, over 500 µM and over 500 µM.
As to `CN(Cc1cnc2nc(N)nc(N)c2n1)c1ccc(C(=O)N[C@@H](CCC(=O)O)C(=O)O)cc1` [MTX, methotrexate, reference compound], the IC50 came out at 418 ± 2 µM with A-375 cell line, 343 ± 3.6 µM in the experiment with MCF-7 cell line and 199 ± 2.4 µM with HEK-293 cell line.
For `Cn1c(=O)c2c(nc(N3CCN(Cc4cn(CCCCCN5C(=O)c6ccccc6C5=O)nn4)CC3)n2C)n(C)c1=O` [Compound 12l, 8-(4-((1-(5-(1,3-Dioxoisoindolin-2-yl)pentyl)-1H-1,2,3-triazol-4-yl)methyl)piperazin-1-yl)-1,3,7-trimethyl-3,7-dihydro-1H-purine-2,6-dione], in that order: over 500 µM, over 500 µM and over 500 µM.
On to `CCCCCCCCCCn1cc(CN2CCN(c3nc4c(c(=O)n(C)c(=O)n4C)n3C)CC2)nn1` [Compound 12k, 8-(4-((1-Decyl-1H-1,2,3-triazol-4-yl)methyl)piperazin-1-yl)-1,3,7-trimethyl-3,7-dihydro-1H-purine-2,6-dione], for which the IC50 was 367 ± 3.4 µM in the experiment on A-375 cell line, 175 ± 3.2 µM in the experiment on MCF-7 cell line and over 500 µM with HEK-293 cell line.
Turning to `Cn1c(=O)c2c(nc(N3CCN(Cc4cn(CCCCN5C(=O)c6ccccc6S5(=O)=O)nn4)CC3)n2C)n(C)c1=O` [Compound 12m, 8-(4-((1-(4-(1,1-Dioxido-3-oxobenzo[d]isothiazol-2(3H)-yl)butyl)-1H-1,2,3-triazol-4-yl)methyl)piperazin-1-yl)-1,3,7-trimethyl-3,7-dihydro-1H-purine-2,6-dione], the IC50 in the experiment on A-375 cell line, in the experiment on MCF-7 cell line and in the experiment on HEK-293 cell line was over 500 µM in each case.
Turning to `CCCCCCCn1cc(CN2CCN(c3nc4c(c(=O)n(C)c(=O)n4C)n3C)CC2)nn1` [Compound 12h, 8-(4-((1-Heptyl-1H-1,2,3-triazol-4-yl)methyl)piperazin-1-yl)-1,3,7-trimethyl-3,7-dihydro-1H-purine-2,6-dione], the IC50 was 498 ± 2 µM in the experiment with A-375 cell line, 306 ± 1.8 µM in the experiment with MCF-7 cell line and over 500 µM with HEK-293 cell line.
